In ChEMBL document CHEMBL4219167, “Disulfiram-based disulfides as narrow-spectrum antibacterial agents” (Bioorg Med Chem Lett, 2018):
Converted amounts (≈) assume the structure as drawn.

Key:
Staphylococcus aureus [1] = test: Antibacterial activity against methicillin-resistant Staphylococcus aureus COL after 20 hrs by broth microdilution assay; type: functional
Staphylococcus aureus [2] = test: Antibacterial activity against vancomycin-resistant Staphylococcus aureus HIP14300 after 20 hrs by broth microdilution assay; type: functional; conditions: HIP14300, 20 h
Staphylococcus aureus [3] = test: Antibacterial activity against vancomycin-intermediate resistant Staphylococcus aureus AR-217 after 20 hrs by broth microdilution assay; type: functional; conditions: AR-217, 20 h
Enterococcus faecium = test: Antibacterial activity against vancomycin-resistant Enterococcus faecium ATCC 700221 after 20 hrs by broth microdilution assay; type: functional; conditions: ATCC 700221, 20 h
Outline: (§1)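 Brain heart infusion broth at 37°C; E. faecium under 5% CO2. Cells at 0.5 McFarland are diluted 1:100 and exposed to serial dilutions (DMSO stocks 1 mM or 1 mg/mL; controls in water).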

[4] = tested on: Staphylococcus epidermidis; test: Antibacterial activity against vancomycin-intermediate resistant Staphylococcus epidermidis NRS6 after 20 hrs by broth microdilution assay; type: functional; conditions: NRS6, 20 h
Streptococcus pneumoniae = test: Antibacterial activity against Streptococcus pneumoniae TCH8431 after 20 hrs by broth microdilution assay; type: functional; conditions: TCH8431, 20 h
Streptococcus pyogenes = test: Antibacterial activity against Streptococcus pyogenes H293 after 20 hrs by broth microdilution assay; type: functional; conditions: H293, 20 h
Streptococcus agalactiae = test: Antibacterial activity against Streptococcus agalactiae SGBS005 after 20 hrs by broth microdilution assay; type: functional; conditions: SGBS005, 20 h
Bacillus anthracis [5] = test: Antibacterial activity against Bacillus anthracis UM23-1 after 20 hrs by broth microdilution assay; type: functional; conditions: UM23-1, 20 h
Bacillus cereus = test: Antibacterial activity against Bacillus cereus Gibson 971 after 20 hrs by broth microdilution assay; type: functional; conditions: Gibson 971, 20 h
Yersinia enterocolitica = test: Antibacterial activity against Yersinia enterocolitica WA-314 after 20 hrs by broth microdilution assay; type: functional; conditions: WA-314, 20 h
Outline: (§2)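 Yersinia cultured in tryptic soy broth at 28°C. A 0.5 McFarland suspension diluted 1:100 receives serial dilutions of agents from 1 mM or 1 mg/mL DMSO stocks; control antibiotics are in water.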

Citrobacter freundii = test: Antibacterial activity against Citrobacter freundii 4_7_47CFAA after 20 hrs by broth microdilution assay; type: functional
Outline: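 Brucella broth, 37°C, 5% CO2. Inoculum is 0.5 McFarland diluted 1:100, with serial drug dilutions from DMSO stocks (1 mM or 1 mg/mL) and control antibiotics in water.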

Proteus mirabilis = test: Antibacterial activity against Proteus mirabilis HM-752 after 20 hrs by broth microdilution assay; type: functional; conditions: HM-752, 20 h
Outline: (§3)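 Medium is tryptic soy broth, 37°C. Overnight culture is adjusted to 0.5 McFarland, diluted 1:100 and exposed to serial dilutions (test agents from 1 mM or 1 mg/mL DMSO stocks; control antibiotics in water). Incubation lasts 20 h. MIC is the lowest concentration with no visible growth.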

Yersinia pestis [6] = test: Antibacterial activity against Yersinia pestis Kim D2 after 20 hrs by broth microdilution assay; type: functional; conditions: Kim D2, 20 h
Shigella dysenteriae = test: Antibacterial activity against Shigella dysenteriae Newcastle 1934 after 20 hrs by broth microdilution assay; type: functional; conditions: Newcastle 1934, 20 h; outline: as §3
Vibrio cholerae = test: Antibacterial activity against Vibrio cholerae TS D4 after 20 hrs by Todd Hewitt broth broth microdilution method; type: functional; conditions: TS D4, 20 h
[7] = tested on: Yersinia pseudotuberculosis; test: Antibacterial activity against Yersinia pseudotuberculosis P61 after 20 hrs by broth microdilution assay; type: functional; conditions: P61, 20 h; outline: as §2
Listeria monocytogenes = test: Antibacterial activity against Listeria monocytogenes Gibson after 20 hrs by broth microdilution assay; type: functional; outline: as §1
Bacillus anthracis [8] = test: Antibacterial activity against Bacillus anthracis Weybridge after 20 hrs by broth microdilution assay; type: functional
Escherichia coli = test: Antibacterial activity against Escherichia coli DC10B after 20 hrs by broth microdilution assay; type: functional; outline: as §3
Burkholderia multivorans = test: Antibacterial activity against Burkholderia multivorans CF2 after 20 hrs by broth microdilution assay; type: functional; conditions: CF2, 20 h; outline: as §3
Pseudomonas aeruginosa = test: Antibacterial activity against Pseudomonas aeruginosa ATCC 15442 after 20 hrs by broth microdilution assay; type: functional; conditions: ATCC 15442, 20 h; outline: as §3
Bacillus anthracis [9] = test: Antibacterial activity against Bacillus anthracis Ames 35 after 20 hrs by broth microdilution assay; type: functional; conditions: Ames 35, 20 h
Francisella tularensis = test: Antibacterial activity against Francisella tularensis Utah 112 after 20 hrs by broth microdilution assay; type: functional; conditions: Utah 112, 20 h
Bacillus anthracis [10] = test: Antibacterial activity against Bacillus anthracis Sterne 34F2 after 20 hrs by broth microdilution assay; type: functional; conditions: Sterne 34F2, 20 h
Acinetobacter baumannii = test: Antibacterial activity against Acinetobacter baumannii AB5075 after 20 hrs by broth microdilution assay; type: functional; conditions: AB5075, 20 h
Yersinia pestis [11] = test: Antibacterial activity against Yersinia pestis Kuma D7 after 20 hrs by broth microdilution assay; type: functional; conditions: Kuma D7, 20 h
Brucella neotomae = test: Antibacterial activity against Brucella neotomae 5K33 after 20 hrs by broth microdilution assay; type: functional; conditions: 5K33, 20 h
Klebsiella pneumoniae = test: Antibacterial activity against Klebsiella pneumoniae 700603 after 20 hrs by broth microdilution assay; type: functional; conditions: Klebsiella pneumoniae, 700603, 20 h; outline: as §3
Rhodococcus erythropolis = test: Antibacterial activity against Rhodococcus erythropolis SK121 after 20 hrs by broth microdilution assay; type: functional; conditions: SK121, 20 h
Outline: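 R. erythropolis grown in brain heart infusion broth at 30°C. A 0.5 McFarland suspension diluted 1:100 is treated with serial dilutions from 1 mM or 1 mg/mL DMSO stocks; control antibiotics are in water.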

Salmonella typhi = test: Antibacterial activity against Salmonella typhi Ty2 after 20 hrs by Todd Hewitt broth broth microdilution method; type: functional, Salmonella enterica subsp. enterica serovar Typhi str. Ty2; conditions: Salmonella enterica
Burkholderia cepacia = test: Antibacterial activity against Burkholderia cepacia UCB 717 after 20 hrs by broth microdilution assay; type: functional; conditions: UCB 717, 20 h; outline: as §3
Corynebacterium striatum = test: Antibacterial activity against Corynebacterium striatum FS-1 after 20 hrs by broth microdilution assay; type: functional; conditions: FS-1, 20 h
Micrococcus luteus = test: Antibacterial activity against Micrococcus luteus SK58 after 20 hrs by broth microdilution assay; type: functional; conditions: SK58, 20 h

In the case of CCN(CC)C(=S)SSC(C)C [ISOPROPYL DIETHYLCARBAMO(DITHIOPEROXO)THIOATE], the MIC (Staphylococcus aureus [1]) is reported as over 32 µM, the MIC (Staphylococcus aureus [2]) is reported as over 32 µM and the MIC (Staphylococcus aureus [3]) is reported as 32 µM (≈ 7.15 µg/mL). The MIC (Enterococcus faecium) was over 32 µM, the MIC [4] was over 32 µM and the MIC (Streptococcus pneumoniae) was over 32 µM. The MIC (Streptococcus pyogenes) was 32 µM (≈ 7.15 µg/mL) and the MIC (Streptococcus agalactiae) was over 32 µM.

Work on CCCCCCCCCCSSC(=S)N(CC)CC yielded an MIC (Staphylococcus aureus [1]) of 16 µM (≈ 5.15 µg/mL), an MIC (Staphylococcus aureus [2]) of 32 µM (≈ 10.3 µg/mL) and an MIC (Staphylococcus aureus [3]) of 16 µM (≈ 5.15 µg/mL). It also gave an MIC (Enterococcus faecium) of 16 µM (≈ 5.15 µg/mL), an MIC [4] of 16 µM (≈ 5.15 µg/mL) and an MIC (Streptococcus pneumoniae) of 4 µM (≈ 1.29 µg/mL). The MIC (Streptococcus pyogenes) was 4 µM (≈ 1.29 µg/mL) and the MIC (Streptococcus agalactiae) was 16 µM (≈ 5.15 µg/mL).

CCN(CC)C(=S)SSC was tested, and the MIC (Bacillus anthracis [5]) was 2 µM (≈ 0.391 µg/mL), the MIC (Staphylococcus aureus [1]) was 32 µM (≈ 6.25 µg/mL) and the MIC (Bacillus cereus) was 1 µM (≈ 0.195 µg/mL). For the same compound, the MIC (Yersinia enterocolitica) was over 32 µM, the MIC (Citrobacter freundii) was over 32 µM and the MIC (Proteus mirabilis) was over 32 µM. It also gave an MIC (Yersinia pestis [6]) of 16 µM (≈ 3.13 µg/mL), an MIC (Shigella dysenteriae) of over 32 µM and an MIC (Vibrio cholerae) of 32 µM (≈ 6.25 µg/mL). The MIC [7] was over 32 µM, the MIC (Listeria monocytogenes) was 32 µM (≈ 6.25 µg/mL) and the MIC (Bacillus anthracis [8]) was 4 µM (≈ 0.782 µg/mL). It also gave an MIC (Escherichia coli) of over 32 µM, an MIC (Staphylococcus aureus [2]) of 16 µM (≈ 3.13 µg/mL) and an MIC (Burkholderia multivorans) of 32 µM (≈ 6.25 µg/mL). It also gave an MIC (Staphylococcus aureus [3]) of 8 µM (≈ 1.56 µg/mL), an MIC (Pseudomonas aeruginosa) of over 32 µM and an MIC (Bacillus anthracis [9]) of 4 µM (≈ 0.782 µg/mL). For the same compound, the MIC (Francisella tularensis) was 32 µM (≈ 6.25 µg/mL), the MIC (Bacillus anthracis [10]) was 4 µM (≈ 0.782 µg/mL) and the MIC (Acinetobacter baumannii) was over 32 µM. The MIC (Yersinia pestis [11]) was 16 µM (≈ 3.13 µg/mL), the MIC (Brucella neotomae) was over 32 µM and the MIC (Enterococcus faecium) was over 32 µM. The MIC (Klebsiella pneumoniae) was over 32 µM, the MIC [4] was 32 µM (≈ 6.25 µg/mL) and the MIC (Rhodococcus erythropolis) was 16 µM (≈ 3.13 µg/mL). For the same compound, the MIC (Salmonella typhi) was over 32 µM, the MIC (Streptococcus pneumoniae) was over 32 µM and the MIC (Streptococcus pyogenes) was 32 µM (≈ 6.25 µg/mL). It also gave an MIC (Burkholderia cepacia) of over 32 µM, an MIC (Streptococcus agalactiae) of over 32 µM and an MIC (Corynebacterium striatum) of over 32 µM. The MIC (Micrococcus luteus) was 32 µM (≈ 6.25 µg/mL).

In the case of CCN(CC)C(=S)SSCC(C)C, the MIC (Staphylococcus aureus [1]) is reported as over 32 µM, the MIC (Staphylococcus aureus [2]) is reported as over 32 µM and the MIC (Staphylococcus aureus [3]) is reported as over 32 µM. The MIC (Enterococcus faecium) was over 32 µM, the MIC [4] was over 32 µM and the MIC (Streptococcus pneumoniae) was over 32 µM. The MIC (Streptococcus pyogenes) was 32 µM (≈ 7.6 µg/mL) and the MIC (Streptococcus agalactiae) was over 32 µM.

In the case of CCN(CC)C(=S)SSC1CCCC1, the MIC (Staphylococcus aureus [1]) is reported as 32 µM (≈ 7.98 µg/mL), the MIC (Staphylococcus aureus [2]) is reported as 32 µM (≈ 7.98 µg/mL) and the MIC (Staphylococcus aureus [3]) is reported as 16 µM (≈ 3.99 µg/mL). It also gave an MIC (Enterococcus faecium) of over 32 µM, an MIC [4] of 32 µM (≈ 7.98 µg/mL) and an MIC (Streptococcus pneumoniae) of over 32 µM. It also gave an MIC (Streptococcus pyogenes) of 32 µM (≈ 7.98 µg/mL) and an MIC (Streptococcus agalactiae) of over 32 µM.

CCN(CC)C(=S)SSC1CCCCC1 [CYCLOHEXYL DIETHYLCARBAMO(DITHIOPEROXO)THIOATE] gave an MIC (Staphylococcus aureus [1]) of 32 µM (≈ 8.43 µg/mL), an MIC (Staphylococcus aureus [2]) of 32 µM (≈ 8.43 µg/mL) and an MIC (Staphylococcus aureus [3]) of 16 µM (≈ 4.22 µg/mL). For the same compound, the MIC (Enterococcus faecium) was over 32 µM, the MIC [4] was 32 µM (≈ 8.43 µg/mL) and the MIC (Streptococcus pneumoniae) was over 32 µM. For the same compound, the MIC (Streptococcus pyogenes) was 16 µM (≈ 4.22 µg/mL) and the MIC (Streptococcus agalactiae) was over 32 µM.

Compound O=C(O)c1cn(C2CC2)c2cc(N3CCNCC3)c(F)cc2c1=O [CIPROFLOXACIN] has an MIC (Citrobacter freundii) of at most 0.5 µM, an MIC (Proteus mirabilis) of at most 0.5 µM and an MIC (Yersinia pestis [6]) of at most 0.5 µM. It also gave an MIC (Vibrio cholerae) of at most 0.5 µM, an MIC [7] of at most 0.5 µM and an MIC (Escherichia coli) of at most 0.5 µM. For the same compound, the MIC (Burkholderia multivorans) was 8 µM (≈ 2.65 µg/mL), the MIC (Francisella tularensis) was at most 0.5 µM and the MIC (Acinetobacter baumannii) was at most 0.5 µM. For the same compound, the MIC (Yersinia pestis [11]) was at most 0.5 µM, the MIC (Rhodococcus erythropolis) was at most 0.5 µM and the MIC (Salmonella typhi) was at most 0.5 µM. For the same compound, the MIC (Corynebacterium striatum) was over 32 µM.
